V-ATPase pH: alters yeast V-ATPase proton transport | response, % at 10 µM | S. cerevisiae, pHLuorin cytosolic pH fluorescence | AID 504577 | 0.37% of 350,000 active; in the data active = response mostly above about 7.3%, no sharp cut-off; inactive = mostly below about 5.4%; also: actives read high
KLK7 zymogen act: activators of human kallikrein-7 zymogen. activation, % at 7 µM. AID 652039. 0.9% of 370,000 active. purified proKLK7, EDANS-DABCYL substrate fluorescence; 100% is mature enzyme control, 0% vehicle. P49862;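 active = activation above the mean of all tested compounds plus 3 SD, computed per campaign excluding outliers beyond control limits, cut at about 13% in these data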
Target sequence (P49862 whole entry, looked up): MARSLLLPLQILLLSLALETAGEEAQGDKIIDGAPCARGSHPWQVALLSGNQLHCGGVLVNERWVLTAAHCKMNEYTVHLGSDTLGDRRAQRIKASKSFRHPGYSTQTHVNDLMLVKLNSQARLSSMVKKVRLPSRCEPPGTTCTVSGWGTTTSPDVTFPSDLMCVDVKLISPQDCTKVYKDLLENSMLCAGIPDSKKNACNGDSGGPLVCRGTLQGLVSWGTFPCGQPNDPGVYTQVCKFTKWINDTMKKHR
MIN6 prolif: induces beta-cell replication in MIN6 cells; proliferation, % at 10 µM; MIN6 cells proliferation, ATPlite luminescence, 48 h; cells starved in 0.2% serum; 100% = growth in 10% serum; 0.29% of 330,000 active; AID 2380;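 active = compounds whose signal lies at least 3.5 SD above the mean of all wells on their plate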
Rce1 inhib: yeast Ras-converting enzyme inhibition; calls only; 0.27% of 290,000 active; Q03530; yeast membranes, quenched prenylated peptide cleavage fluorescence;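 active = fall in fluorescence gain of 50% or more versus controls, with final raw signal at or below 3038400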
Target sequence (Q03530 whole entry, looked up): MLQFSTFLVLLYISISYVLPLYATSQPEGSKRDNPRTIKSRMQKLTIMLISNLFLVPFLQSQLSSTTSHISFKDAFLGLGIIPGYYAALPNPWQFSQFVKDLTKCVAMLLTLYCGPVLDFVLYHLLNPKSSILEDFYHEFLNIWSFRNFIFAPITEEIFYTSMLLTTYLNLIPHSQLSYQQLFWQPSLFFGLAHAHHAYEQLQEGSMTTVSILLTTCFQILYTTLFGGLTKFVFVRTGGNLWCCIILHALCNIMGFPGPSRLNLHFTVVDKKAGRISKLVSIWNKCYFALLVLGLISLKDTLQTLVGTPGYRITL
T cell HTS: modulates CD8 T cell binding to vesicles; 0.068% of 330,000 active; AID 2052; response (vesicle binding), % at 7 µM; 2C CD8+ T cell-vesicle binding, flow cytometry; hits give low values;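 active = response, share of CD8 T cells binding vesicles, and their 90th percentile fluorescence all below set limits, cut at about 80% in these data, passing the limit was not always enough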;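 also: values below 100% mean blocked vesicle binding to the CD8+ T cells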
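Material: 2C TCR transgenic mouse naive CD8+ T cells, MACS-purified. Also added: QL9-charged Drosophila Ld/ICAM-1/B7-1 vesicles. Timing: binding 1.5 h at 37 °C. Measured by: high-throughput flow cytometry with anti-B7-1 and anti-CD8 staining. Read-out: percent CD8+ FL2 mean versus row control. Controls: Unloaded micro-vesicles (low), QL9 vesicles with 0.7% DMSO (high).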
CR mimetic SO: yeast age-related superoxide inhibition as caloric restriction mimetic; S. cerevisiae aged cells, superoxide DHE fluorescence; hits give low values; superoxide response (% of plate mean), % at 10 µM; 0.18% of 330,000 active;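 active = superoxide response under a set limit, about three screen SD below normal, cut at about 65% in these data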;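 also: yeast aged for seven days with compound at 30 °C before DHE staining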
CR mimetic CP: yeast aging superoxide inhibition, cherry pick confirmation | 1% of 850 active | shares compounds with CR mimetic SO | S. cerevisiae aging, superoxide DHE fluorescence; hits give low values | superoxide response (% of plate), % at 10 µM;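 active = superoxide signal below 65% of the plate average of sample wells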;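 also: cells aged with compound for 7 days at 30 degrees C before staining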
DHE fluor count: compound alters DHE oxidation or fluorescence in yeast; shares compounds with CR mimetic SO; S. cerevisiae BY4741, flow cytometry; hits give low values; fluorescence response, % at 10 µM; 850 tested, under 10 active; AID 435000;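 active = fluorescence response below 15%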;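 also: lower means stronger quenching of DHE signal or ROS scavenging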
Each line names hits and unclear results; the compound was inactive in the other large screens (follow-up assays come after a bar, where shown). An excerpt weighted towards active compounds, which were near 1.9% of everything screened.

COc1ccc(-n2ncc3c(NC(C)C)ncnc32)cc1	none (no result: Rce1 inhib)
CC(C)(C)c1ccc(-c2nnc(SCC(=O)Nc3ccccc3-c3ccccc3)n2Cc2ccco2)cc1	none (no result: V-ATPase pH, MIN6 prolif, Rce1 inhib, T cell HTS, CR mimetic SO)
COCC(C)Nc1ncnc2c1cnn2-c1ccc(Cl)cc1 (configuration not stated)	none | CR mimetic CP inactive | DHE fluor count inactive
C=CCNC(=O)C1CC(=O)N(c2ccc(OCC(=O)Nc3ccc(CC)cc3)cc2)C1 (configuration not stated)	CR mimetic SO 58 | CR mimetic CP inactive | DHE fluor count inactive
Cc1nc(NC(=O)c2ccccc2)sc1-c1cc(C(=O)NCCO)nn1Cc1ccccc1	none (no result: V-ATPase pH, MIN6 prolif, Rce1 inhib, T cell HTS, CR mimetic SO)
CN(C)c1ccc(NC(=O)c2cccc(C(=O)Nc3ccc(N(C)C)cc3)n2)cc1	CR mimetic SO 64.5 | CR mimetic CP inactive | DHE fluor count inactive
COc1ccc(C(=O)C2(C(=O)NC3CCCC3)CC(c3ccccc3C(F)(F)F)=NO2)cc1 (configuration not stated)	none (no result: V-ATPase pH, MIN6 prolif, Rce1 inhib, T cell HTS, CR mimetic SO)
O=C(CN1CCN(c2ccccn2)CC1)Nc1ccc(OC(F)(F)F)cc1	none | CR mimetic CP inactive | DHE fluor count inactive
O=C(O)c1ccc(NS(=O)(=O)c2cc(Cl)ccc2Cl)cc1	none | CR mimetic CP inactive | DHE fluor count inactive
CS(=O)(=O)Nc1ccc(C(=O)N2CCN(c3ccccc3)CC2)cc1	none | CR mimetic CP inactive | DHE fluor count inactive
O=C(N[C@H](Cc1ccccc1)C(=O)N1CCN(Cc2ccccn2)CC1)[C@H]1O[C@@H](n2ccc(=O)[nH]c2=O)[C@H](O)[C@@H]1O	none (no result: V-ATPase pH, MIN6 prolif, Rce1 inhib, T cell HTS, CR mimetic SO)
Cc1sc2ncn(CC(=O)NCCCC(=O)N3CCCCC3)c(=O)c2c1C	none
O=C(NC(=O)C(F)(F)F)Nc1ccc(S(=O)(=O)Nc2nccs2)cc1	none
O=C(CSc1nnc(-c2cccs2)o1)c1ccc(F)cc1	none (no result: V-ATPase pH, MIN6 prolif, Rce1 inhib, T cell HTS, CR mimetic SO)
CN(C)S(=O)(=O)c1ccc(NC(=O)CN2CCN(c3ccccn3)CC2)cc1	none | CR mimetic CP inactive | DHE fluor count inactive
Cc1ccc(S(=O)(=O)N2CCN(CC(=O)N/N=C/c3ccccc3OCC(=O)O)CC2)cc1	none (no result: V-ATPase pH)
CC(C)(C)c1ccc(-c2n[nH]c(=S)n2/N=C/c2ccncc2)cc1	CR mimetic SO 43 | CR mimetic CP inactive | DHE fluor count inactive
CCc1nc2ccc(C(=O)Nc3cccc(NS(C)(=O)=O)c3)cn2c1N(C)Cc1nccn1C	none (no result: V-ATPase pH, MIN6 prolif, Rce1 inhib, T cell HTS, CR mimetic SO)
CC(C)Cn1c2ccccc2c2cc(C(=O)O)ccc21	none | CR mimetic CP inactive | DHE fluor count inactive
CCCOc1ccc(N2C(=O)CC(N(Cc3ccco3)C(=O)CC)C2=O)cc1 (configuration not stated)	none
Cc1nc(-c2ccc(S(=O)(=O)Nc3cc(S(=O)(=O)N(C)C)ccc3C)s2)cs1	CR mimetic SO 63.8 | CR mimetic CP inactive | DHE fluor count inactive
O=c1cc(-c2ccccc2)c2ccc(O)c(CN3CCCCC3)c2o1	none
Cc1ccc(/C=N/n2c(-c3ccncc3)n[nH]c2=S)cc1	none (no result: MIN6 prolif, T cell HTS, CR mimetic SO)
CCc1nc2c(OCc3cc(Cl)cc(Cl)c3)cccn2c1N(C)C(=O)Nc1ccccc1OC	none (no result: V-ATPase pH, MIN6 prolif, Rce1 inhib, T cell HTS, CR mimetic SO)
O=C(CC1(O)C(=O)N(CCc2ccccc2)c2ccccc21)c1ccccn1 (configuration not stated)	none
NC(=O)c1ccc(NC(=O)COC(=O)c2ccccc2Nc2ccccc2)cc1	CR mimetic SO 56 | CR mimetic CP inactive | DHE fluor count inactive
O=C(Nc1cccnc1Cl)c1ccc(Cl)cc1	none
COc1cc(OC)cc(-c2nnc(SCC(=O)N(C(C)C)C(C)C)o2)c1	none | CR mimetic CP inactive | DHE fluor count inactive
O=C(/C=C/c1cccs1)NNC(=O)c1cccc([N+](=O)[O-])c1	none (no result: Rce1 inhib)
CC12CCC3C(CCC4CC(O)CCC43C)C1CC(=O)C2 (configuration not stated)	none (no result: V-ATPase pH, MIN6 prolif, Rce1 inhib, T cell HTS, CR mimetic SO)
CC(C)NC(=O)/C(C#N)=C/c1cccc(NC(=O)c2ccccc2Cl)c1	none
CCOc1ccc(NC(=O)N2CCc3ccccc3C2)cc1	none
Cc1ccsc1CNS(=O)(=O)c1ccc(F)cc1	CR mimetic SO 60.1 | CR mimetic CP inactive | DHE fluor count inactive
C[C@H](CO)N1C[C@H](C)[C@@H](CN(C)C)Oc2c(NC(=O)CCC(F)(F)F)cccc2C1=O	none (no result: Rce1 inhib)
CN1CCN(C2=Cc3cc(Cl)ccc3Sc3cc(F)ccc32)CC1	CR mimetic SO 59.9 | CR mimetic CP inactive | DHE fluor count inactive
CSCCC(NC(=O)c1ccco1)C(=O)NCC(c1ccccc1)N(C)C (configuration not stated)	none (no result: Rce1 inhib)
Cc1ccc(NC(=O)c2sc3nc(C)cc(C)c3c2N)cc1	CR mimetic SO 56.4 | CR mimetic CP inactive | DHE fluor count inactive
O=C(N=c1ccn(-c2nc3ccccc3nc2NS(=O)(=O)c2ccccc2)cc1)c1ccccc1Cl	none
COC(=O)c1ccccc1NS(=O)(=O)c1ccc(F)cc1	none | CR mimetic CP inactive | DHE fluor count inactive
Cc1cccc(CNC(=O)C2CCC(=O)N(CC3CCCCC3)C2)c1 (configuration not stated)	none (no result: V-ATPase pH, MIN6 prolif, Rce1 inhib, T cell HTS, CR mimetic SO)
COc1cc(C(=O)NCc2ccccc2Cl)ccc1OCC(=O)N1CCOCC1	none (no result: MIN6 prolif, Rce1 inhib, T cell HTS, CR mimetic SO)
O=C(Nc1cccc(C(=O)O)c1)Nc1ccccc1Cl	none
COC(=O)[C@]12C[C@H](CC(=O)N3CCC(c4ccccc4)CC3)C(=O)N(Cc3ccc4c(c3)OCO4)C1=C[C@H](COCc1ccccc1)O[C@@H]2C	none (no result: V-ATPase pH, MIN6 prolif, Rce1 inhib, T cell HTS, CR mimetic SO)
Cc1ccc(-c2nnc3n2N=C(c2ccc(-c4ccccc4)cc2)CS3)cc1	none (no result: V-ATPase pH, MIN6 prolif, Rce1 inhib, T cell HTS, CR mimetic SO)
O=c1c2ccccc2nc(SCc2cn3ccsc3n2)n1-c1ccccc1F	none
O=C(Cn1nc(Br)nc1Br)c1ccccc1	CR mimetic SO 56.5 | CR mimetic CP inactive | DHE fluor count inactive
O=C(NNC(=O)c1cc(Br)c(Br)s1)c1ccncc1	none (no result: Rce1 inhib)
CCCNC(=O)[C@@H]1CCCN1C(=O)C1CCN(S(=O)(=O)c2ccc(C)cc2)CC1	CR mimetic SO 64 | CR mimetic CP inactive | DHE fluor count inactive
CSCCCNC(=O)c1cn(C(C)c2ccccc2)nn1 (configuration not stated)	none (no result: V-ATPase pH, MIN6 prolif, Rce1 inhib, T cell HTS, CR mimetic SO)
Cc1cc(NS(=O)(=O)c2ccc(NC(=O)CSc3nnc(-c4ccccn4)n3Cc3ccco3)cc2)nc(C)n1	none (no result: V-ATPase pH, MIN6 prolif, Rce1 inhib, T cell HTS, CR mimetic SO)
CC(=O)OCCN(Cc1ccccc1)Cc1ccc2c(c1)OCO2	CR mimetic SO 64.4 | CR mimetic CP inactive | DHE fluor count inactive
Cc1ccc(CNC(=O)Cc2ccc(-n3c(=O)[nH]c4ccsc4c3=O)cc2)cc1	CR mimetic SO 56.4 | CR mimetic CP inactive | DHE fluor count inactive
Cc1ccc(C)c(-n2c(-c3ccc(Br)cc3)csc2=NC(=O)c2ccccc2F)c1	CR mimetic SO 52.9 | CR mimetic CP inactive | DHE fluor count inactive
CC(=O)Nc1ccc(S(=O)(=O)Nc2nc3nc(-c4ccccc4)cc(-c4ccccc4)n3n2)cc1	CR mimetic SO 60 | CR mimetic CP inactive | DHE fluor count inactive

Compound activity as filed in PubChem.
